Data from publication PMC9463588 (The Journal of Biological Chemistry, 2022).
“Also recorded” adds a separate entry of the source. Read-outs that look alike come from different tables or passages of the source.

T1: CYP8B1 W281F (Homo sapiens, UniProt Q9UNU6, W281F)
T1 sequence (Q9UNU6 26-501 W281F limits assumed): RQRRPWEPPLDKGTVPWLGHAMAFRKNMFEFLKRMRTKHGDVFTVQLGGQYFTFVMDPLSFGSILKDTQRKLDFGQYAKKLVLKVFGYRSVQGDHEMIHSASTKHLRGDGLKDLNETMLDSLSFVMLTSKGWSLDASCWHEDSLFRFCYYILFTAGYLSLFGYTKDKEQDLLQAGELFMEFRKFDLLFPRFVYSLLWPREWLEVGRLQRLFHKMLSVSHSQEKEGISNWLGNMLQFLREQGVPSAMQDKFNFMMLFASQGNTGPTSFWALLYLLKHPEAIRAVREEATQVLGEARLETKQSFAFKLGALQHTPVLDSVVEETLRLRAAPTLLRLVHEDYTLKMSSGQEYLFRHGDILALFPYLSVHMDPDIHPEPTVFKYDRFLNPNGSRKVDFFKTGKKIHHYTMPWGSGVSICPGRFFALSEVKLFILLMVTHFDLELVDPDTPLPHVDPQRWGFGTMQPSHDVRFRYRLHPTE

T2: human CYP8B1 (Homo sapiens, UniProt Q9UNU6)
T2 sequence (Q9UNU6 26-501 limits assumed): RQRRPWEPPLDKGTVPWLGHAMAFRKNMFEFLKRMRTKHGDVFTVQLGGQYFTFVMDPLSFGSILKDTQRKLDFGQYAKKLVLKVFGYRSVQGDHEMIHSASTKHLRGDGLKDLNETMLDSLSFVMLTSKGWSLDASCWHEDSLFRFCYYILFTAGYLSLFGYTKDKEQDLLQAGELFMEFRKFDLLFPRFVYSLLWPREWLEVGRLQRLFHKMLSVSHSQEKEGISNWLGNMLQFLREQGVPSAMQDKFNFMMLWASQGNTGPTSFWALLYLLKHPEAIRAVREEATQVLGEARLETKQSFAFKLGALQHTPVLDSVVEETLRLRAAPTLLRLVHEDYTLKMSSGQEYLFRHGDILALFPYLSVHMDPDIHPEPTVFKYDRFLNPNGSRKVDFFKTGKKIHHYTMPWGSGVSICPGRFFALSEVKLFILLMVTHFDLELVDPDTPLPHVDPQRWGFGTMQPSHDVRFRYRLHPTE


Key:
CYP8B1 W281F = target: T1, CYP8B1 W281F; assay: Ligand-binding assay by shift of the heme Soret peak, CYP8B1 W281F mutant
human CYP8B1 [1] = target: T2, human CYP8B1; assay: Ligand-binding assay by shift of the heme Soret peak, wild type CYP8B1; conditions: for Shift in Soret peak: spectral binding type, wild type CYP8B1; for Kd / KD: azoles, single site binding fit, interval in parentheses
Outline: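 Recombinant human CYP8B1 was expressed in E. coli with groES-groEL co-expression and purified by Ni-NTA and cation-exchange chromatography. Ligand was titrated into 1 μM enzyme in 50 mM potassium phosphate with 20% glycerol, in a 1 cm cuvette; azoles were dissolved in DMSO. The Soret shift (local absorbance maximum minus minimum) was plotted against concentration and fitted to a single-site specific binding equation, in triplicate.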

[2] = cited from earlier work
human CYP8B1 [3] = target: T2, human CYP8B1; assay: CYP8B1 inhibition assays; assay type: biochemical; conditions: activity remaining vs control without inhibitor, 80 μM inhibitor
Outline: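 Test compound at 80 μM was added to the kinetic assay: 0.01 μM CYP8B1 and 0.06 μM human P450 reductase in 50 mM potassium phosphate pH 7.4 with 20% glycerol, preincubated 10 min at room temperature. Substrate 7α-hydroxycholest-4-en-3-one was added, 200 μM NADPH started the reaction at 37 °C, and chloroform stopped it. The 12α-hydroxy product was measured by HPLC-UV at 240 nm. Activity is % of an inhibitor-free control; duplicate or triplicate.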

[4] = substrate: CC(C)CCC[C@@H](C)[C@H]1CC[C@H]2[C@@H]3[C@H](O)CC4=CC(=O)CC[C@]4(C)[C@H]3CC[C@]12C; assay type: biochemical, human; conditions: other: W281F mutant, 95% CI; pH 7.4
[5] = substrate: CC(C)CCC[C@@H](C)[C@H]1CC[C@H]2[C@@H]3[C@H](O)CC4=CC(=O)CC[C@]4(C)[C@H]3CC[C@]12C; assay type: biochemical, human; conditions: other: wild type CYP8B1, 95% CI; pH 7.4

| Shift in Soret peak (human CYP8B1 [1]) | Turnover at 80 μM (%) (human CYP8B1 [3]) | Kd (human CYP8B1 [1]) [nM] | KD (human CYP8B1 [1]) | Molecule | further results |
| --- | --- | --- | --- | --- | --- |
| type I |  |  |  | CC(C)CCC[C@@H](C)[C@H]1CC[C@H]2[C@@H]3[C@H](O)CC4=CC(=O)CC[C@]4(C)[C@H]3CC[C@]12C [7α-hydroxycholest-4-en-3-one] | Kd (CYP8B1 W281F): 34.3 nM |
|  |  |  |  | C[C@H](CCC(=O)O)[C@H]1CC[C@H]2[C@@H]3[C@H](O)C[C@@H]4C[C@H](O)CC[C@]4(C)[C@H]3C[C@H](O)[C@]12C [Cholic acid] | critical micellar concentration [2]: ~50 µM |
| Type II | 6.8 | 1600 |  | Clc1ccccc1C(c1ccccc1)(c1ccccc1)n1ccnc1 [Clotrimazole] |  |
| Type II | 1.7 | 57 | submicromolar | Clc1ccc(COC(Cn2ccnc2)c2ccc(Cl)cc2Cl)cc1 (centres unmarked) [Econazole] |  |
| None | 95 |  |  | OC(Cn1cncn1)(Cn1cncn1)c1ccc(F)cc1F [Fluconazole] | Shift in Soret peak (human CYP8B1 [1]; listed as fluconazole): did not induce a shift; also recorded: no binding |
| Type II | 16 | 1300 | micromolar | CC(=O)N1CCN(c2ccc(OCC3COC(Cn4ccnc4)(c4ccc(Cl)cc4Cl)O3)cc2)CC1 (centres unmarked) [Ketoconazole] |  |
| Type II | 30 | 1300 |  | Clc1cccc(C(c2ccc3[nH]cnc3c2)n2ccnc2)c1 (centres unmarked) [Liarozole] |  |
| Type II | 0.75 | 98 | submicromolar | Clc1ccc(COC(Cn2ccnc2)c2ccc(Cl)cc2Cl)c(Cl)c1 (centres unmarked) [Miconazole] | Turnover at 80 μM (%) (human CYP8B1 [3]; listed as miconazole): less than 1% |
| Type II | 1.4 | 210 | submicromolar | Clc1ccc(C(Cn2ccnc2)OCc2ccsc2Cl)c(Cl)c1 (centres unmarked) [Tioconazole] |  |
|  |  |  |  | CYP8B1 W281F (Homo sapiens; W281F) (protein) RQRRPWEPPLDKGTVPWLGHAMAFRKNMFEFLKRMRTKHGDVFTVQLGGQYFTFVMDPLSFGSILKDTQRKLDFGQYAKKLVLKVFGYRSVQGDHEMIHSASTKHLRGDGLKDLNETMLDSLSFVMLTSKGWSLDASCWHEDSLFRFCYYILFTAGYLSLFGYTKDKEQDLLQAGELFMEFRKFDLLFPRFVYSLLWPREWLEVGRLQRLFHKMLSVSHSQEKEGISNWLGNMLQFLREQGVPSAMQDKFNFMMLFASQGNTGPTSFWALLYLLKHPEAIRAVREEATQVLGEARLETKQSFAFKLGALQHTPVLDSVVEETLRLRAAPTLLRLVHEDYTLKMSSGQEYLFRHGDILALFPYLSVHMDPDIHPEPTVFKYDRFLNPNGSRKVDFFKTGKKIHHYTMPWGSGVSICPGRFFALSEVKLFILLMVTHFDLELVDPDTPLPHVDPQRWGFGTMQPSHDVRFRYRLHPTE | Km [4]: 0.54 µM; kcat [4]: 1.20 min⁻¹; kcat/Km [4]: 2.2 μM^−^1min^−1 |
|  |  |  |  | human CYP8B1 (Homo sapiens) (protein) RQRRPWEPPLDKGTVPWLGHAMAFRKNMFEFLKRMRTKHGDVFTVQLGGQYFTFVMDPLSFGSILKDTQRKLDFGQYAKKLVLKVFGYRSVQGDHEMIHSASTKHLRGDGLKDLNETMLDSLSFVMLTSKGWSLDASCWHEDSLFRFCYYILFTAGYLSLFGYTKDKEQDLLQAGELFMEFRKFDLLFPRFVYSLLWPREWLEVGRLQRLFHKMLSVSHSQEKEGISNWLGNMLQFLREQGVPSAMQDKFNFMMLWASQGNTGPTSFWALLYLLKHPEAIRAVREEATQVLGEARLETKQSFAFKLGALQHTPVLDSVVEETLRLRAAPTLLRLVHEDYTLKMSSGQEYLFRHGDILALFPYLSVHMDPDIHPEPTVFKYDRFLNPNGSRKVDFFKTGKKIHHYTMPWGSGVSICPGRFFALSEVKLFILLMVTHFDLELVDPDTPLPHVDPQRWGFGTMQPSHDVRFRYRLHPTE | Km [5]: 0.5 µM; kcat [5]: 7.4 min⁻¹; kcat/Km [5]: 14.7 μM^−^1min^−1 |
